In article PMC5079036 (Journal of the American Heart Association: Cardiovascular …, 2016):

Assays:
[1] = system: primary neonatal cardiomyocytes (PNCMs); experiment: Live cell imaging of mitochondrial membrane potential under normoxia; type: cell-based, rat
Outline: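 Neonatal rat cardiomyocytes (pups 1–3 days old) were plated on glass coverslips at 150 000 cells per dish. Cells were loaded with TMRE 150 nmol/L for 30 min at 37°C, then washed. Imaging was single-cell in a chamber at 37°C, 5% pco₂ and 21% po₂. Inhibitor (1 μmol/L) was added 10 min before the TRPV1 agonist (1 μmol/L). Images were taken every 5 min over 30 min and normalized to baseline (=1). n=3 biological replicates.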

Male Sprague‐Dawley rats = experiment: In vivo myocardial infarction rodent model; set-up: species or system rat
humans = conditions: TRPV1 antagonist; cited from earlier work
isolated rat hearts = experiment: Isolated heart model of ischemia–reperfusion injury; conditions: capsaicin 0.1 μmol/L, unpaced hearts, vs vehicle DMSO; n=4

Oc1cc2c(cc1O)CN(C(=S)NCCc1ccc(Cl)cc1)CCC2 [CPZ, capsazepine]
Effect on capsaicin-induced change in mitochondrial membrane potential (TMRE) ([1]; CPZ 1 μmol/L or CsA 1 μmol/L 10 minutes prior to CAP 1 μmol/L, n=3): blocked
Effect on heart rate change afforded by capsaicin (Male Sprague‐Dawley rats; CPZ 3 mg/kg or CsA 2.5 mg/kg before capsaicin 0.3 mg/kg): reduced the change in heart rate

CC(=O)Nc1nc2c(Oc3cc(-c4ccc(C(F)(F)F)cc4)ncn3)cccc2s1 [AMG517]
Body temperature effect in humans (humans): caused sudden hyperthermia in humans that persisted for days

COc1cc(CNC(=O)CCCC/C=C/C(C)C)ccc1O [CAP, capsaicin]
Mitochondrial membrane potential (TMRE fluorescence) ([1]; capsaicin 0.1–10 μmol/L, 30 min, normoxia, 3 biological replicates): decreased mitochondrial membrane potential
Change in heart rate after CAP administration (Male Sprague‐Dawley rats; CAP 0.1-3.0 mg/kg iv, n=6 per group): increased heart rate when given intravenously
infarct size reduction compared with control (Male Sprague‐Dawley rats; given 5 minutes before reperfusion (CAP 0.3, CsA 2.5, V1‐cal 1 mg/kg iv)): 27%
Heart rate during first 15 minutes of infusion (isolated rat hearts): increased heart rate during the first 15 minutes of infusion
